For test [1], the target named is T1, Ectonucleotide pyrophosphatase/phosphodiesterase family member 1 (Homo sapiens) (UniProt P22413).
T1 sequence (whole entry): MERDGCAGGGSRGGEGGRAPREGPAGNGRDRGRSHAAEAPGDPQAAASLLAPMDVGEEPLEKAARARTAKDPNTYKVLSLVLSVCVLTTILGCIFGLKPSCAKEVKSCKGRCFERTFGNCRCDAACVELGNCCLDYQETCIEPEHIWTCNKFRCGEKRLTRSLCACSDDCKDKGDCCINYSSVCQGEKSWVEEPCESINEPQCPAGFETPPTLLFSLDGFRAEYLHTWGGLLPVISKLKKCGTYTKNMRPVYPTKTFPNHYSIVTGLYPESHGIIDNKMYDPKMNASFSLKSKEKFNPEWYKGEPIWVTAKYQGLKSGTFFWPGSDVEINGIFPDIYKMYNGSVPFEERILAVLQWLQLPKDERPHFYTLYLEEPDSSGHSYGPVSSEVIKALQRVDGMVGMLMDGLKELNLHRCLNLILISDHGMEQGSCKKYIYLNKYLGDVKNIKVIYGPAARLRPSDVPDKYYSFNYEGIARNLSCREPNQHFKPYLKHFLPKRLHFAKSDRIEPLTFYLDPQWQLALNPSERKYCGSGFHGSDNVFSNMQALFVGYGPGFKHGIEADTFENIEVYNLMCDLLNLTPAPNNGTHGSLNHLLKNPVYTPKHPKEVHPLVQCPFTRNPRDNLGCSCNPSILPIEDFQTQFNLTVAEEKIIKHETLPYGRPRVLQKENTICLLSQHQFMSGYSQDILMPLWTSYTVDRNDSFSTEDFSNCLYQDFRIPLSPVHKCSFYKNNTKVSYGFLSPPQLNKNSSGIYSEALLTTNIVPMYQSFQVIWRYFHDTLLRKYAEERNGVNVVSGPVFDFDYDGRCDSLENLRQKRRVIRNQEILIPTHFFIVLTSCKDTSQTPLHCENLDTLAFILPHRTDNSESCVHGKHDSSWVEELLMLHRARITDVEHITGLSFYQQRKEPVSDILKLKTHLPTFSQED
Put plainly: Inhibition of NPP1 in human HTB-85 cells using pNP-TMP as substrate at 100 uM after 20 mins […]. Format: cell-based. In short, it runs like this:
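Assay on intact human osteocarcinoma HTB-85 (SaOS-2) cells as native NPP1 source, in 0.5 mL incubation mixture. pNP-TMP is added to 100 μM final with inhibitor at 100 μM. After 20 min, p-nitrophenol is read at 410 nm. Substrate alone is set as 100%. Three experiments in triplicate.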

The target of test [2] is T2, Ectonucleoside triphosphate diphosphohydrolase 8 (Homo sapiens) (UniProt Q5MY95).
T2 sequence (whole entry): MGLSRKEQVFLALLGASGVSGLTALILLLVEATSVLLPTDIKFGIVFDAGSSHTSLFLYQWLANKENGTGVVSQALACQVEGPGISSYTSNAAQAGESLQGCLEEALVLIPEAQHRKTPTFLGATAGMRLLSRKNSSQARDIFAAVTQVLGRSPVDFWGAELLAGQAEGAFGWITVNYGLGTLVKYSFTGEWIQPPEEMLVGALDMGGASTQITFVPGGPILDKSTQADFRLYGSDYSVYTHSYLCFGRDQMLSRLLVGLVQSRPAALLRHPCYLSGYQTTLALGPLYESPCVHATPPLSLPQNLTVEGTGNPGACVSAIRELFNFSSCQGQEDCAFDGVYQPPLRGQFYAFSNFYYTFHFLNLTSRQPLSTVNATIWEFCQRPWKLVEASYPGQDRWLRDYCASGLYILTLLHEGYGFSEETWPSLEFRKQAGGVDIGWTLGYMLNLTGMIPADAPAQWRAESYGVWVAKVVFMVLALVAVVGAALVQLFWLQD
Put plainly: Inhibition of human NTPDase-8 using ATP as substrate assessed as inorganic phosphate release at 100 uM after 15 mins relative to control. In outline: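 Protein extracts are from COS-7 cells transiently transfected with human NTPDase1, 2, 3 or 8. Extract is preincubated for 3 min at 37 °C in Tris–Ringer buffer (pH 7.3). […] Three experiments in triplicate.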

Test [3] has as its target T3, Ectonucleotide pyrophosphatase/phosphodiesterase family member 1 (Homo sapiens, UniProt P22413).
T3 sequence (P22413 whole entry): T1 sequence (whole entry)
Description: Mixed type inhibition of human NPP1 using pNP-TMP as substrate assessed as dissociation constant for enzyme-inhibitor-substrate complex after 20 mins by Dixon and Cornish-Bowden method. In outline: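 Human NPP1 (COS-7 lysate) is tested with pNP-TMP hydrolysis at 37 °C in pH 8.5 Tris buffer, reading p-nitrophenol at […]. Substrate is 25, 50 and 100 μM, and inhibitor is 0, 25, 50 and 100 μM. Inhibition type, Ki and Ki′ (EIS complex dissociation constant) come from Dixon and Cornish–Bowden plots of three independent experiments.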

For test [4], the target named is P2Y purinoceptor 1 (Homo sapiens) (UniProt P47900). Description: Agonist activity at human P2Y1 receptor expressed in human 1321N1 cells assessed as increase of intracellular calcium level up to 10 uM after 30 mins using fura-2 AM by fluorescence assay. The format is functional, cell-based. For orientation: A change in cytosolic calcium serves as a functional read-out for many receptors and channels.
P2Y purinoceptor 1 (Homo sapiens), sequence (P47900 whole entry): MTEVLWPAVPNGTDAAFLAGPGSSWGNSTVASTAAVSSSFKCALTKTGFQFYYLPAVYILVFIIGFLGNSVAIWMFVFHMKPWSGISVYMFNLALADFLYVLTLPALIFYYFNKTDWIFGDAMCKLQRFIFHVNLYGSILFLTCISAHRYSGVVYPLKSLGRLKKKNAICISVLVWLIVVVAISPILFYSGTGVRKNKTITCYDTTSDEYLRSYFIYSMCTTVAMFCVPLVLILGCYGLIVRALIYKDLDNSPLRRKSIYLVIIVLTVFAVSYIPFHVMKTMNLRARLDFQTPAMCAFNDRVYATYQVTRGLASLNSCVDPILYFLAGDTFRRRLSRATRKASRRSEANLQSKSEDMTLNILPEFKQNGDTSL

The target of test [5] is P2Y purinoceptor 2 (Homo sapiens) (UniProt P41231). Put plainly: Antagonist activity at human P2Y2 receptor expressed in human 1321N1 cells assessed as effect on UTP-induced effect. The format is cell-based.
P2Y purinoceptor 2 (Homo sapiens), sequence (P41231 whole entry): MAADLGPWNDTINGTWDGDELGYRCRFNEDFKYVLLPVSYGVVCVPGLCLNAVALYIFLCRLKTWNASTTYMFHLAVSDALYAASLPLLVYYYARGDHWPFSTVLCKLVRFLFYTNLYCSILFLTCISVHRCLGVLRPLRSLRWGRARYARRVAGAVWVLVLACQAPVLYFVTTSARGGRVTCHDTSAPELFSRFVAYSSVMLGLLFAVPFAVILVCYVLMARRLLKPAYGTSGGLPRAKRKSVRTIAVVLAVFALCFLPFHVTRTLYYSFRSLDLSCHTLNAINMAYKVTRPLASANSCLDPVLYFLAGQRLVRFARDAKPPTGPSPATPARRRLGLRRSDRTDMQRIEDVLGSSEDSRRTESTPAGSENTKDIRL
The target of test [6] is T4, Alkaline phosphatase, tissue-nonspecific isozyme (Homo sapiens) (UniProt P05186).
T4 sequence (whole entry): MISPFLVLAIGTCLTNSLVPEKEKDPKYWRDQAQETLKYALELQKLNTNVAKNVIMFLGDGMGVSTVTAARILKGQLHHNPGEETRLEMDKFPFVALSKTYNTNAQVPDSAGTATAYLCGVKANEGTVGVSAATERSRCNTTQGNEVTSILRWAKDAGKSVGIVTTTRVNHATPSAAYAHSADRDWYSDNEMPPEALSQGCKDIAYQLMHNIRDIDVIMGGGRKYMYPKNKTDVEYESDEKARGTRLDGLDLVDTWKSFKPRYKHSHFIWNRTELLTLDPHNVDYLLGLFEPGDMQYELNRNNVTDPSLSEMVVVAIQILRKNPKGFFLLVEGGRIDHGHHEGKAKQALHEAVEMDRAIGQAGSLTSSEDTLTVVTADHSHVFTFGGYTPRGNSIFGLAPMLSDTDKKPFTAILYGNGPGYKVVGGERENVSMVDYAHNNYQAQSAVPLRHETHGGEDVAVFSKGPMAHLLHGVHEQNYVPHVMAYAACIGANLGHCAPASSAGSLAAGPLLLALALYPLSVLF
Put plainly: Inhibition of TNAP (unknown origin) using ATP as substrate assessed as inorganic phosphate release at 100 uM after 15 mins relative to control.

Test [7] concerns the target P2Y purinoceptor 2 (Homo sapiens) (UniProt P41231). Put plainly: Agonist activity at human P2Y2 receptor expressed in human 1321N1 cells assessed as increase of intracellular calcium level at 100 uM after 30 mins using fura-2 AM by fluorescence assay. The format is functional, cell-based.

Calls of active or inactive are those of the source. The calls are words filed in the database; no cut-off is given here.

As usually defined, the inhibition is the relative decrease from the control value, in per cent. Broadly, the Ki is a dissociation constant, usually derived from enzyme kinetics or from competition with a known ligand.

`Nc1ncnc2c1ncn2[C@@H]1O[C@H](CO[P@](O)(=S)OP(=O)(O)CP(=O)(O)O)[C@@H](O)[C@H]1O`: in test [1], the inhibition result was “Active”. Moreover, the inhibition in test [2] stood at 0.5%. The Ki in test [3] came to 4.5 µM. Besides, the result in test [4] was inactive.

For the compound `Nc1ncnc2c1ncn2[C@@H]1O[C@H](COP(=O)(O)CP(=O)(O)OP(O)(O)=S)[C@@H](O)[C@H]1O`, the inhibition result in test [5] is “inactive”. Further, the inhibition result in test [1] was “Active”. For the same compound, the inhibition turned out to be 7% in test [2] and 8% in test [6]. Also, the outcome in test [4] and in test [7] was inactive.

In the case of `Nc1ncnc2c1ncn2[C@@H]1O[C@H](CO[P@@](O)(=S)OP(=O)(O)CP(=O)(O)O)[C@@H](O)[C@H]1O`, the inhibition entry in test [1] was “Active”. In addition, the inhibition in test [2] is 1.5%. For the same compound, in test [4], the result was inactive.

Turning to `Nc1ncnc2c1ncn2[C@@H]1O[C@H](CO[P@](O)(=S)OP(=O)(O)C(Cl)(Cl)P(=O)(O)O)[C@@H](O)[C@H]1O`, the inhibition result in test [5] is “inactive”. Further, in test [1], the inhibition result is “Active”. For the same compound, the inhibition is 4.9% in test [2] and 17% in test [6]. Moreover, the outcome in test [4] and in test [7] was inactive.

`Nc1ncnc2c1ncn2[C@@H]1O[C@H](CO[P@@](O)(=S)OP(=O)(O)C(Cl)(Cl)P(=O)(O)O)[C@@H](O)[C@H]1O`: in test [1], the inhibition entry was “Active”. In addition, the inhibition in test [2] amounted to 0.5%. In test [4], the outcome was inactive.

For the origin of these results see ChEMBL document CHEMBL3286381 (J Med Chem, 2014).
